{"source": "ChEMBL document CHEMBL1149614", "about": "“Exomethylene pyranonucleosides: efficient synthesis and biological evaluation of 1-(2,3,4-trideoxy-2-methylene-beta-d-glycero-hex-3-enopyranosyl)thymine” (Bioorg Med Chem, 2007)", "key": {"[1]": {"assay": "Cytotoxicity against rhesus monkey MA104 cells after 72 hrs", "type": "functional", "settings": "Macaca mulatta, MA104, 72 h"}, "Rotavirus [2]": {"tested_on": "Rotavirus", "assay": "Antiviral activity against Rotavirus RF in rhesus monkey MA104 cells assessed as inhibition of infectivity following virus attachment after 72 hrs", "type": "functional, organism-based", "settings": "MA104, 72 h", "summary_of_the_method": "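Monolayers infected with rotavirus RF for 1 h at 37 °C in 5% CO2, then washed with unsupplemented DMEM and immediately given 3-fold serial dilutions from 0.5 mg/mL. Results are mean % of virus-only control absorbance (n = 6).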"}, "[3]": {"assay": "Selectivity index, ratio of CC50 for rhesus monkey MA104 cells to IC50 for Rotavirus RF", "type": "functional"}, "Rotavirus [4]": {"tested_on": "Rotavirus", "assay": "Antiviral activity against Rotavirus RF in human Caco-2 cells assessed as neutralization of virus in solution before its attachment after 72 hrs", "type": "functional, organism-based", "settings": "Caco-2, 72 h", "summary_of_the_method": "(§1)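 Threefold dilutions from 0.5 mg/mL were co-incubated with rotavirus RF in trypsin-supplemented DMEM for 12 h at 37 °C, 5% CO2, before infecting monolayers. Results are mean % of virus-only control (n = 6) for each dilution. IC50 taken from the concentration–effect curve.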"}, "[5]": {"assay": "Selectivity index, ratio of CC50 for human Caco-2 cells to IC50 for Rotavirus RF", "type": "functional"}, "H4": {"tested_on": "H4", "assay": "Cytotoxicity against human H4 cells after 72 hrs", "type": "functional", "settings": "H4, 72 h", "summary_of_the_method": "(§2)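 H4 or Caco-2 cells (6 × 10⁶ per plate) treated with 3-fold serial dilutions from 0.5 mg/mL and held 72 h at 37 °C in a humidified incubator. Results are mean % of treated (n = 2) versus control (n = 24) absorbance.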"}, "Caco-2 [6]": {"tested_on": "Caco-2", "assay": "Cytotoxicity against human Caco-2 cells after 72 hrs", "type": "functional", "settings": "Caco-2, 72 h", "summary_of_the_method": "as §2"}, "Rotavirus [7]": {"tested_on": "Rotavirus", "assay": "Antiviral activity against Rotavirus RF infected in rhesus monkey MA104 cells assessed as neutralization of virus in solution before its attachment after 72 hrs", "type": "functional, organism-based", "settings": "MA104, 72 h", "summary_of_the_method": "as §1"}, "Caco-2 [8]": {"tested_on": "Caco-2", "assay": "Growth inhibition of human Caco-2 cells after 10 days", "type": "functional, cell-based", "settings": "Caco-2, 240 h", "summary_of_the_method": "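Caco-2 monolayers in DMEM/10% fetal bovine serum received 3-fold dilutions from 0.5 mg/mL, six wells per compound, for 10 days at 37 °C, humidified. Colonies counted in each well. Results are mean % colony number of treated (n = 2) versus control (n = 24) wells.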"}, "[9]": {"assay": "Tumor selectivity index, ratio of CC50 for human H4 cells to CC50 for rhesus monkey MA104 cells", "type": "functional"}, "[10]": {"assay": "Tumor selectivity index, ratio of CC50 for human H4 cells to CC50 for human Caco-2 cells", "type": "functional", "summary_of_the_method": "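Ratio of 72 h crystal-violet CC50 in H4 cells to CC50 in Caco-2 cells.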"}, "[11]": {"assay": "Selectivity index, ratio of CC50 for rhesus monkey MA104 cells to IC50 for Rotavirus RF after attachment to MA104 cells"}}}
{"smiles": "C=C1[C@@H](O)[C@@H](O)[C@@H](CO)O[C@H]1n1cc(C)c(=O)[nH]c1=O", "values": [{"measurement": "CC50", "setting": "[1]", "value": 211, "unit": "µM"}, {"measurement": "IC50", "setting": "Rotavirus [2]", "value": 7.03, "unit": "µM"}, {"measurement": "Ratio CC50/IC50", "setting": "[3]", "value": 85.8}, {"measurement": "IC50", "setting": "Rotavirus [4]", "value": 2.46, "unit": "µM"}, {"measurement": "Ratio CC50/IC50", "setting": "[5]", "value": 28.61}, {"measurement": "CC50", "setting": "H4", "value": 1760, "unit": "µM"}, {"measurement": "CC50", "setting": "Caco-2 [6]", "value": 70.4, "unit": "µM"}, {"measurement": "IC50", "setting": "Rotavirus [7]", "value": 2.46, "unit": "µM"}, {"measurement": "IC50", "setting": "Caco-2 [8]", "value": 21.1, "unit": "µM"}, {"measurement": "Ratio", "setting": "[9]", "value": 8.3}, {"measurement": "Ratio", "setting": "[10]", "value": 24.9}, {"measurement": "Ratio CC50/IC50", "setting": "[11]", "value": 30.03}]}
{"smiles": "Cc1cn([C@@H]2O[C@H](CO)[C@H](O)[C@H](O)C2=O)c(=O)[nH]c1=O", "values": [{"measurement": "CC50", "setting": "[1]", "value": 210, "unit": "µM"}, {"measurement": "IC50", "setting": "Rotavirus [2]", "value": 6.98, "unit": "µM"}, {"measurement": "Ratio CC50/IC50", "setting": "[3]", "value": 85.9}, {"measurement": "IC50", "setting": "Rotavirus [4]", "value": 2.44, "unit": "µM"}, {"measurement": "Ratio CC50/IC50", "setting": "[5]", "value": 28.65}, {"measurement": "CC50", "setting": "H4", "value": 1750, "unit": "µM"}, {"measurement": "CC50", "setting": "Caco-2 [6]", "value": 69.9, "unit": "µM"}, {"measurement": "IC50", "setting": "Rotavirus [7]", "value": 2.44, "unit": "µM"}, {"measurement": "IC50", "setting": "Caco-2 [8]", "value": 0.7, "unit": "µM"}, {"measurement": "Ratio", "setting": "[9]", "value": 8.3}, {"measurement": "Ratio", "setting": "[10]", "value": 25}, {"measurement": "Ratio CC50/IC50", "setting": "[11]", "value": 30.03}]}
{"smiles": "C=C1C=C[C@@H](CO)O[C@H]1n1cc(C)c(=O)[nH]c1=O", "values": [{"measurement": "CC50", "setting": "[1]", "value": 480, "unit": "µM"}, {"measurement": "IC50", "setting": "Rotavirus [2]", "value": 79.9, "unit": "µM"}, {"measurement": "CC50", "setting": "H4", "value": 2.8, "unit": "µM"}, {"measurement": "CC50", "setting": "Caco-2 [6]", "value": 2000, "unit": "µM"}, {"measurement": "IC50", "setting": "Caco-2 [8]", "value": 79.9, "unit": "µM"}, {"measurement": "Ratio", "setting": "[9]", "value": 0.0058}, {"measurement": "Ratio", "setting": "[10]", "value": 0.0014}, {"measurement": "Ratio CC50/IC50", "setting": "[11]", "value": 5.99}]}
{"smiles": "C=C1C=C[C@@H](COC(c2ccccc2)(c2ccccc2)c2ccccc2)O[C@H]1n1cc(C)c(=O)[nH]c1=O", "values": [{"measurement": "CC50", "setting": "[1]", "value": 244, "unit": "µM"}, {"measurement": "IC50", "setting": "Rotavirus [2]", "value": 4.06, "unit": "µM"}, {"measurement": "CC50", "setting": "H4", "value": 40.6, "unit": "µM"}, {"measurement": "CC50", "setting": "Caco-2 [6]", "value": 1020, "unit": "µM"}, {"measurement": "IC50", "setting": "Caco-2 [8]", "value": 0.4, "unit": "µM"}, {"measurement": "Ratio", "setting": "[9]", "value": 0.16}, {"measurement": "Ratio", "setting": "[10]", "value": 0.04}, {"measurement": "Ratio CC50/IC50", "setting": "[11]", "value": 60}]}
{"smiles": "O=c1[nH]cc(F)c(=O)[nH]1", "note": "[FLUOROURACIL]", "values": [{"measurement": "CC50", "setting": "[1]", "value": 231, "unit": "µM"}, {"measurement": "CC50", "setting": "H4", "value": 3840, "unit": "µM"}, {"measurement": "Ratio", "setting": "[9]", "value": 16.67}, {"measurement": "Ratio", "setting": "[10]", "value": 10}]}
{"smiles": "Cc1cn([C@H]2C[C@H](N=[N+]=[N-])[C@@H](CO)O2)c(=O)[nH]c1=O", "note": "[ZIDOVUDINE]", "values": [{"measurement": "IC50", "setting": "Rotavirus [2]", "value": 22.4, "unit": "µM"}, {"measurement": "Ratio CC50/IC50", "setting": "[3]", "value": 3.01}, {"measurement": "Ratio CC50/IC50", "setting": "[5]", "value": 0.75}, {"measurement": "IC50", "setting": "Rotavirus [7]", "value": 74.6, "unit": "µM"}, {"measurement": "Ratio CC50/IC50", "setting": "[11]", "value": 10.03}]}
